# Compound activity as filed in PubChem BioAssay.
# Shown are actives, neighbours in structure and some others; about 2.5% of the full set was active somewhere.
# TRPC4 act – TRPC4 (mouse) channel activation; hit rate 0.49% among 310,000; B-score at 10 µM; HEK293 TRPC4beta/mu-opioid, Fluo4 calcium fluorescence; hits give high values;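 active means B-score above 5 SD of library B-scores, and initial fluorescence ratio not above library mean plus 5 SD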;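 further: positive B-score marks a calcium rise read as TRPC4 activation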
#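 System – HEK293 cells stably co-expressing mouse TRPC4beta and mu-opioid receptor · Signal – Fluo4 calcium-sensitive dye fluorescence, kinetic, 1 Hz baseline · Benchmarks – buffer (low) and maximal DAMGO (high) · Read-out – B score of integrated fluorescence ratio per well · Incubation – dye loading 45 min room temperature, 110 s kinetic read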
# TRPC6 inh – blocks the mouse TRPC6 cation channel; HEK293-TRPC6, membrane potential dye, ACh-evoked depolarization; hits give low values; hit rate 1.1% among 310,000; B-score at 10 µM; Q61143;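 active means B-score under library mean minus 3 SD, initial fluorescence not abnormally high, positive integrated signal ratio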;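 further: B-score derived from integrated fluorescence ratio over the kinetic read; more negative B-score means stronger inhibition of depolarization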
# Pemphigus Ab inh – inhibitors of pemphigus antibody binding to human desmoglein-3 | binding (percent of control), % at 10 µM | DSG3-coupled beads, scFv-anti-DSG3-GFP binding, flow cytometry; hits give low values | P32926 | AID 588358 | hit rate 0.48% among 310,000;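 active means binding more than 3 SD below its plate's average and above zero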;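 further: hits lower antibody fragment binding to DSG3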
# TRPC4 block – inhibitors of mouse TRPC4 channel; B-score at 10 µM; AID 2247; HEK293 TRPC4beta/mu-opioid, DAMGO-evoked Fluo4 calcium flux; hits give low values; Q9QUQ5; hit rate 0.39% among 300,000;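 active means B-score over 3 SD under the library average, no early fluorescence shift, positive overall ratio signal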
#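 Material: HEK293 cells with stable TRPC4beta plus mu-opioid receptor expression / Probe or stimulus: DAMGO in two steps, submaximal then maximal / Compound: single concentration per test compound / Technique: kinetic Fluo4 fluorescence imaging of calcium influx / Read-out: per-well B score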
# TRPC6 act – mouse TRPC6 channel activation | HEK293-TRPC6 membrane potential dye fluorescence; hits give high values | B-score at 10 µM | hit rate 0.13% among 310,000 | AID 2550;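 active means B-score of the integrated fluorescence ratio above library mean plus 3 SD, and starting fluorescence ratio within library mean plus 5 SD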;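 further: higher score means more depolarization so channel activation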
# TRPC4 potent – allosterically enhances the mouse TRPC4 cation channel. B-score at 10 µM. HEK293 TRPC4beta/mu-opioid, DAMGO EC20, Fluo-4 Ca2+ flux; hits give high values. hit rate 0.42% among 310,000;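 active means B-score of calcium response area above 5 SD of library B-scores, with initial fluorescence ratio within 5 SD of library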;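 further: B-score of integrated fluorescence ratio over time as area under calcium response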
# The depositor's hits bear a star; i = inactive; x = no result shown.
SMILES,TRPC4 act,TRPC6 inh,Pemphigus Ab inh,TRPC4 block,TRPC6 act,TRPC4 potent
Cc1cc(C)c(N=C2SCC(=O)N2Cc2ccco2)c(C)c1,i,i,105,-5*,i,i
c1ccc(-c2nc(NCc3cccnc3)c3ccccc3n2)cc1,i,i,103,-6*,i,i
N#CC1=C(N)C(C#N)(C#N)C(c2cccnc2)C2CC(c3ccccc3)CC=C12 (configuration not stated),i,i,93,i,i,36*
Cc1ccc(C(=O)OCCN2CCN(c3ncc(C(F)(F)F)cc3Cl)CC2)cc1,i,i,110,i,i,16*
CCOC(=O)c1cc(C(=O)OCC)c(=O)[nH]c1N1CCCCC1,i,i,86,i,i,i
COc1cc(C(=O)NC(=S)NNC(=O)[C@H]2C[C@@H]2c2ccccc2)cc(OC)c1OC,160*,i,99,i,i,i
CCc1nnc(NC(=O)CSc2ncnc3c2oc2ccccc23)s1,i,i,-17*,i,i,i
O=C(c1cccc(C(=O)N2CCN(c3ccccc3)CC2)c1)N1CCN(c2ccccc2)CC1,i,i,103,-7*,i,i
COc1cc(C(C)=O)ccc1OCC(O)Cn1nc(C)c(Br)c1C (configuration not stated),i,i,106,i,i,i
Cc1[nH]nc2nc(SCC(=O)NC3CCCCC3)n(-c3ccc(Br)cc3)c(=N)c12,i,i,113,i,i,i
Cc1ccc(NC(=O)Nc2ccc3c(c2)OCO3)nc1,i,i,6.9*,i,i,i
Cc1cc(C)n(C(=O)/C(C#N)=N/Nc2cc(Cl)cc(Cl)c2)n1,i,-6.5*,101,i,i,i
C[C@H]1CN([C@@H](C)CO)S(=O)(=O)c2ccc(Br)cc2O[C@H]1CN(C)C(=O)C1CCC1,x,x,109,x,x,x
Cc1ccc(C)c(NC(=S)NCCc2ccc(F)cc2)c1,i,i,100,i,i,i
CCOc1ccccc1NC(=O)CN(c1ccc(OC)cc1)S(=O)(=O)c1c(C)[nH]c(=O)[nH]c1=O,i,i,92,i,i,20*
Clc1cc(Cl)cc(C2=NCCC(c3ccccc3)O2)c1 (configuration not stated),i,i,x,i,i,i
Cc1cc(OCC(=O)OCC(=O)NC2CCCC2)ccc1Cl,x,x,101,x,x,x
CC(C)Cc1cc(C(=O)Nc2ccc(F)cc2F)no1,i,i,104,i,i,i
COc1ccc(CCN2CCCC(CN(C)C(=O)c3ccoc3)C2)cc1 (configuration not stated),i,i,105,i,i,19*
CCOC(=O)C1=NNC(C(=O)c2ccc(Cl)cc2)C1c1ccccc1 (configuration not stated),i,i,94,i,i,i
O=C(OCCN1CCN(c2ncc(C(F)(F)F)cc2Cl)CC1)c1ccc(F)cc1,i,i,108,i,i,10*
O=C(Cc1ccccc1)NNC(=O)c1ccccc1C(=O)O,i,i,106,i,i,i
CCN1CCN(c2cc(C)c3cc(NC(=O)CCC(=O)N4CCN(c5ccccc5)CC4)ccc3n2)CC1,i,i,99,i,i,i
CCn1c(CNc2nc3ccccc3n2C(C)C)nc2ccccc21,i,i,108,i,i,i
CCOC(=O)C1=C(COc2ccccc2)NC(=O)NC1c1ccc(Cl)cc1 (configuration not stated),i,i,107,i,i,i
SMILES,TRPC4 act,TRPC6 inh,Pemphigus Ab inh,TRPC4 block,TRPC6 act,TRPC4 potent
Cc1ccc(-n2cc(CN3CCC(O)(c4ccccn4)CC3)c(-c3ccc(F)cc3)n2)cc1,77*,i,101,i,i,i
COc1cccc(CNc2ccc([N+](=O)[O-])cc2C)c1,i,i,105,i,i,i
C=C(C)Cn1c(SCC)nc2ccccc2c1=O,i,i,103,-5*,i,i
Nc1ccc2c(c1)OC1(CCCC1)O2,i,i,109,i,i,i
CCn1c(NCc2ccco2)nc2ccccc21,i,i,105,i,i,54*
O=C(NC(=S)NNC(=O)c1cccs1)c1ccc(Br)o1,180*,i,125,i,i,i
COc1ccccc1C(=O)N/N=C(\C)c1ccc(NC(=O)C2CC2)cc1,i,i,2.4*,i,i,i
CN(C)c1ccc(-c2nc3ccccc3n2C)cc1,46*,i,123,i,i,i
CSCCC(NC(=O)COc1ccccc1)C(=O)OCc1ccc([N+](=O)[O-])cc1 (configuration not stated),i,i,99,i,i,i
CCCCC(NC(=O)Cc1c(C)c2cc3c(-c4ccccc4)coc3c(C)c2oc1=O)C(=O)O (configuration not stated),i,i,105,i,i,i
O=C(Nc1ccc(NC(=O)c2cccs2)cc1)c1cccs1,i,i,22*,i,i,i
Clc1ccc(C2Nc3cccc4cccc(c34)N2)cc1,i,i,111,i,i,i
O=C(COc1ccc(Cl)cc1[N+](=O)[O-])NC1CCCCC1,i,i,100,i,i,85*
COc1ccc(CCN2CC(C(=O)N(C)Cc3c(C)n[nH]c3C)CCC2=O)cc1 (configuration not stated),i,i,104,i,i,i
CC(C)(C)C1CCc2c(C(=O)NNC(=O)CCCC(=O)O)csc2C1 (configuration not stated),i,i,98,i,i,i
CC1=C(C(=O)OC(C)C)C(c2ccc(C)o2)C(C(=O)OC(C)C)=C(C)N1,i,i,x,i,i,i
NC(=O)C[N+]1(CC#CC(O)(c2ccccc2)c2ccccc2)CCCC1,i,i,104,i,i,i
COc1ccc(Oc2nc(-c3ccccn3)ncc2OC)cc1,i,i,98,i,i,i
CCOC(=O)C1(CCCc2ccccc2)CCN(CC(O)CO)CC1 (configuration not stated),i,i,112,i,i,i
O=C(Cc1cccs1)Nc1ccc(NC(=O)c2ccco2)cc1,i,i,-21*,i,i,i
Cc1cccc2sc(NS(C)(=O)=O)nc12,i,i,95,i,i,i
CC1CCN(S(=O)(=O)c2cn(CC(=O)Nc3cccc(C#N)c3)cn2)CC1,i,i,x,i,i,i
CCCCc1c(O)nc(SCC(=O)Nc2cccc3ccccc23)n(-c2ccccc2OC)c1=O,i,i,103,-5*,i,i
